In the library only some 4.1% were active in any assay of this set; here they are far more common.
FID counter: displaces DNA intercalator in HCV helicase counter-screen. DNA fluorescent intercalator displacement, fluorescence. inhibition, % at 7.9 µM. hit rate 0.17% among 290,000; in the data active = inhibition above about 37%;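 note: 0% = vehicle and 100% = reference compound; higher means more ethidium bromide displaced from hairpin DNA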
MEKK2wt PB1 HTS: raises or lowers MEK5 binding to wildtype human MEKK2 PB1 domain; binding response (% of control), % at 10 µM; hit rate 1.1% among 290,000; Q9Y2U5; bead flow cytometry, Alexa488-MEK5 binding to MEKK2 WT; actives lie on both sides; AID 1531; in the data active = binding response below about 67% or above about 130%; inconclusive = no clear call, values can overlap the other calls; inactive = in between
MEKK2 mut-MEK5: signal of MEK5 binding to mutant human MEKK2 PB1 domain; percent response, % at 10 µM; bead flow cytometry, Alexa488-MEK5 binding to MEKK2 mutant; AID 1530; hit rate 0.35% among 290,000; in the data active = percent response above about 24%, passing the limit was not always enough
HCV NS3 hel inh: blocks Hepatitis C virus NS3 helicase unwinding; NS3 helicase DNA unwinding, Cy5 molecular beacon fluorescence; inhibition, % at 10.9 µM; hit rate 0.56% among 290,000; AID 1800;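 active = inhibition above the mean of all tested compounds plus 3 SD, set per campaign, cut at about 35% in these data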;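 note: 0% = DMSO wells and 100% = thioflavine S control wells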
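Measured by: Cy5 fluorescence, 0 and 60 min reads / Assay system: NS3 helicase fragment of HCV / Control set: low DMSO, high thioflavine S at 110 µM / Times: 1 h reaction at 25 °C, ATP-initiated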
MEKK3 PB1 HTS: MEKK3-MEK5 PB1 interaction, increase or decrease | bead-based flow cytometry, Alexa488-MEK5 binding to MEKK3; actives lie on both sides; 0 = blocked by unlabeled MEK5, 100 = vehicle | hit rate 1.4% among 290,000 | Q99759 | binding response (% of control), % at 10 µM;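 active = binding response more than 3 SD above or below the average of its plate-row segment, actives on both sides; inconclusive = wells at one plate position flagged as instrument error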;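 note: Alexa488 bead fluorescence after subtracting the streptavidin-only scavenger bead signal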
Target sequence (Q99759 whole entry, looked up): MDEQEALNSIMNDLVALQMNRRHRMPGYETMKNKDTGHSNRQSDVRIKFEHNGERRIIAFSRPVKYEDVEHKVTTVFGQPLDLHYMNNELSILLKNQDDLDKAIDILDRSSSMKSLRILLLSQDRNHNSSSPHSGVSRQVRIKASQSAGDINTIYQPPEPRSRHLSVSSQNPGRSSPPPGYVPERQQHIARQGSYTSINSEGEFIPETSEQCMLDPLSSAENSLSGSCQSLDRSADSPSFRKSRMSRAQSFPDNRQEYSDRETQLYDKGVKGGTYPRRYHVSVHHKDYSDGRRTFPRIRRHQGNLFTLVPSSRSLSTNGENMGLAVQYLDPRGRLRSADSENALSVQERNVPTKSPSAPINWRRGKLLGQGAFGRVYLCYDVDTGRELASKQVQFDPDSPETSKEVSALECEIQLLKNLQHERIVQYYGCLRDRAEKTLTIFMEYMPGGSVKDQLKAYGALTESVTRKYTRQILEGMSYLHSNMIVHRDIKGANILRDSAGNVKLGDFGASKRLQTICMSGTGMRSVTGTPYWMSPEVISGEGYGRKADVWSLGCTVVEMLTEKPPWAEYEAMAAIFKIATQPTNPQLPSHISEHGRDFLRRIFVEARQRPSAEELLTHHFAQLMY
T cruzi inh: T. cruzi replication inhibition; hit rate 1.4% among 300,000; T. cruzi beta-gal in NIH3T3, luminescence, 90 h; inhibition, % (no concentration beside the values);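 active = mean inhibition across valid replicates above about 55%, limit read from the data; inconclusive = mean below that limit but half or more replicates reach it; inactive = mean below it, under half of replicates reach it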;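 note: signal also drops with host cell toxicity which is not excluded here; 0% = plate median of DMSO wells and 100% = zero luminescence signal; higher percent means less beta-gal luminescence so fewer parasites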
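Assay system: NIH/3T3 host cells with β-galactosidase reporter T. cruzi; input: 5,000 host fibroblasts per well; compound: single 50 nL compound addition per well in DMSO; timing: ≥90 h infection period, 3 h prior cell attachment; measured by: GalScreen β-gal luminescence, detergent lysis, 60 min; evaluation: percent inhibition of parasite-derived β-gal signal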
MEKK2wt confirm: raises or lowers MEK5 binding to wildtype human MEKK2, retest. shares compounds with MEKK3 PB1 HTS. bead flow cytometry, Alexa488-MEK5 binding to MEKK2 WT; actives lie on both sides. binding response (% of control), % at 10 µM. hit rate 2.4% among 5,900. AID 1892; in the data active = binding response below about 16% or above about 210%; inactive = in between
MEKK2mut-MEK5: signal of MEK5 binding to mutant human MEKK2, retest; shares compounds with MEKK3 PB1 HTS; bead flow cytometry, Alexa488-MEK5 binding to MEKK2 mutant; percent response, % at 10 µM; hit rate 2% among 5,900; AID 1893; in the data active = percent response mostly above about 71%, no sharp cut-off; inactive = mostly below about 38%;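 note: higher means compound restores mutant binding toward wildtype level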
MEKK3 confirm: confirmation of inhibitors of MEK5 binding to human MEKK3; shares compounds with MEKK3 PB1 HTS; binding response (% of control), % at 10 µM; bead flow cytometry, Alexa488-MEK5 binding to MEKK3; hits give low values; hit rate 1.8% among 5,900; AID 1894;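 active = binding response below 72% of control, or above a set upper limit, though filed actives all read lower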;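 note: 100% = DMSO only wells and 0% = binding blocked by excess unlabeled MEK5; lower values mean stronger disruption of MEK5 binding to MEKK3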
* hit, by the source's call; ? = inconclusive; . = no result given; [ ] = dose if it differs, or a comment.

SMILES	FID counter	MEKK2wt PB1 HTS	MEKK2 mut-MEK5	HCV NS3 hel inh	MEKK3 PB1 HTS	T cruzi inh	MEKK2wt confirm	MEKK2mut-MEK5	MEKK3 confirm
CC(C)CSc1nnc2[nH]c(=O)cc(N)n12	3.0	86.0	3.0	-2.6	60.0*[inhibitor]	-7.4	99.0	-2.0	100.0
Cc1ccc2cc(CN(Cc3nnnn3C3CCCCC3)CC3CCCO3)c(=O)[nH]c2c1 (stereo unspecified)	-6.4	-3.0*[inhibitor]	-20.0	7.6	1.0*[inhibitor]	32.4	94.0	-1.0	99.0
Cc1nnc(NN)n(N)c1=O	-1.3	100.0	4.0	1.2	105.0	.	.	.	.
CC(C)CNC(=O)COC(=O)CNC(=O)c1cc(Cl)cc([N+](=O)[O-])c1	-9.4	105.0	0.0	9.3	149.0*	-0.4	104.0	9.0	109.0
Cc1cc(SCc2ccccc2)nc(=O)[nH]1	-1.2	2.0*[inhibitor]	-17.0	-4.8	2.0*[inhibitor]	1.7	94.0	-1.0	91.0
Fc1ccccc1CNC(=S)Nc1cccc(C(F)(F)F)c1	9.4	99.0	-1.0	-2.1	134.0*	7.5	110.0	8.0	111.0
COCc1[nH][nH]c(=O)c1/C=N/N1CCOCC1	0.4	56.0	-17.0	7.4	40.0*[inhibitor]	-10.5	104.0	5.0	107.0
CN1CCN(CCCNCc2cn(CCC#N)c3ccccc23)CC1	15.5	168.0*	25.0*	-46.5	106.0	-11.9	151.0	29.0	107.0
O=C(NNc1cc(N2CCCC2)nc(N2CCCC2)n1)c1ccc([N+](=O)[O-])cc1	-2.7	91.0	-5.0	-28.3	89.0	26.4	.	.	.
O=C(O)CC1(CC(=O)Nc2ccc3ccccc3c2)CCCCC1	-46.8	-1.0*[inhibitor]	-9.0	2.4	1.0*[inhibitor]	-10.0	100.0	3.0	105.0
COc1ccc(S(=O)(=O)N2CCC3(CC2)OCCN3S(=O)(=O)c2cccs2)cc1OC	.	.	.	.	.	9.5	.	.	.
Cc1cc2cc(CNC(=O)c3ccco3)ccc2n1C	.	96.0	1.0	.	97.0	10.6	.	.	.
CCNC(=S)NCc1ccc(F)cc1	-11.2	109.0	-1.0	-7.9	134.0*	-10.8	102.0	-2.0	98.0
CCCCCCCCn1ccc(=N)cc1	5.6	98.0	3.0	0.5	101.0	38.5	.	.	.
COc1ccc(C2=NN(S(C)(=O)=O)C(c3ccc4nccnc4c3)C2)cc1 (stereo unspecified)	-8.4	.	-3.0	5.9	1.0*[inhibitor]	-15.8	98.0	1.0	99.0
O=C(/C=C/c1ccco1)Nc1cccc(S(=O)(=O)N2CCOCC2)c1	0.7	108.0	15.0	5.2	106.0	-42.7	.	.	.
CN(C)CCn1c2c(c(SCC(=O)Nc3cccc4ccccc34)nc1=O)CCC2	.	.	.	.	.	27.5	.	.	.
CC1CN(CC(O)COCc2ccc3c(c2)OCO3)CC(C)O1 (stereo unspecified)	-2.3	103.0	0.0	-5.5	101.0	4.2	.	.	.
COc1ccc(C(CNC(=O)c2ccc(C)c(S(=O)(=O)Nc3ccccc3OC)c2)N2CCCC2)cc1 (stereo unspecified)	31.9	154.0*	29.0*	-37.2	112.0	50.6	162.0	44.0	114.0
CCOC(=O)CSc1ncnc2c1sc1nc(N3CCOCC3)c3c(c12)CCCC3	-1.9	93.0	-12.0	3.5	82.0*[inhibitor]	0.8	98.0	-1.0	104.0
C=CCNC(=O)CSc1nc2cc(C(=O)OCC)ccc2n1CC	-14.2	106.0	7.0	-3.5	107.0	5.3	.	.	.
Oc1cccc2ccc(/C=C/c3ccccc3Br)nc12	-10.5	95.0	0.0	16.1	101.0	43.8	.	.	.
CN1CCN(S(=O)(=O)c2ccc(NC(=O)c3ccc(Br)o3)cc2)CC1	4.0	51.0	-9.0	-3.8	41.0*[inhibitor]	-1.2	111.0	10.0	110.0
CCN(C(=O)c1cc2c(=O)[nH]c3ccc(C)cc3c2s1)c1ccc(F)cc1	-8.8	113.0	25.0	2.9	129.0*	40.6	95.0	-2.0	95.0
